# Measured values published in ChEMBL document CHEMBL3992505, “Optimization of substituted imidazobenzodiazepines as novel asthma treatments” (Eur J Med Chem, 2017).
# The source made the active and inactive calls. No cut-off for these calls is given here.
# Assays:
# Liver = test: Metabolic stability in human liver microsomes assessed as compound remaining at 10 uM after 1 hr by LC-MS/MS analysis; type: ADME, microsome
# Outline: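 Compound stability was measured in human or mouse liver microsomes as percent remaining after 1 h. Data came from two independent experiments, each run in triplicate.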
# [1] = Half life in human liver microsomes at 10 uM by LC-MS/MS analysis; type: ADME, microsome
# [2] = Cytotoxicity in HEK293 cells after 48 hrs by Cell-titer Glo reagent based assay; conditions: human, read-out: LD50
# Outline: (§1)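 Cells (HEK293, HepG2 or BEAS2B) exposed to compounds at a range of concentrations for 48 h; viability read by Cell-Titer Glo luminescence. Normalized to DMSO (negative) and 3-dibutylamino-1-(4-hexyl-phenyl)-propan-1-one at 150 μM final in DMSO (positive).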
# [3] = Cytotoxicity in human HepG2 cells after 48 hrs by Cell-titer Glo reagent based assay; conditions: read-out: LD50; outline: as §1
# [4] = Cytotoxicity in human BEAS2B cells after 48 hrs by Cell-titer Glo reagent based assay; design: species or system BEAS-2B; conditions: read-out: LD50; outline: as §1
# Cavia porcellus = organism: Cavia porcellus; test: Inhibition of substance P-induced smooth muscle contractile force in guinea pig tracheal rings at 16 uM after 1 hr; type: functional
# [5] = target: T1, GABA-A receptor; alpha-1/beta-3/gamma-2 (Homo sapiens, UniProt P14867+P18507+P28472); test: Activity at GABAA alpha1beta3gamma2 receptor (unknown origin) expressed in HEK293T cells assessed as potentiation of GABA-mediated increase in channel current under holding potential at -80 mV at 1 uM by patch clamp assay; type: cell-based
# T1 sequence (P14867 whole entry): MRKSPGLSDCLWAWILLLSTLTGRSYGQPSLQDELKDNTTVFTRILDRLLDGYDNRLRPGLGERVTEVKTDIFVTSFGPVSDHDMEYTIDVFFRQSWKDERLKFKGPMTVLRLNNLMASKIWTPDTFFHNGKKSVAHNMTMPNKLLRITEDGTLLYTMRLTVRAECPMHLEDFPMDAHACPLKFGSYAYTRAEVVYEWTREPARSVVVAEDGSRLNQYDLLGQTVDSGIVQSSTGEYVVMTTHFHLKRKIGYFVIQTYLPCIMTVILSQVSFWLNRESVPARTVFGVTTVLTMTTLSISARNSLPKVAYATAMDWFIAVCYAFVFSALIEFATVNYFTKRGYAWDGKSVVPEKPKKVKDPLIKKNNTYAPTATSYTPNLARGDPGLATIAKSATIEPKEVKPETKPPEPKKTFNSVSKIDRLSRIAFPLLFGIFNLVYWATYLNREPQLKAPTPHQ
# T1 sequence (P18507 whole entry): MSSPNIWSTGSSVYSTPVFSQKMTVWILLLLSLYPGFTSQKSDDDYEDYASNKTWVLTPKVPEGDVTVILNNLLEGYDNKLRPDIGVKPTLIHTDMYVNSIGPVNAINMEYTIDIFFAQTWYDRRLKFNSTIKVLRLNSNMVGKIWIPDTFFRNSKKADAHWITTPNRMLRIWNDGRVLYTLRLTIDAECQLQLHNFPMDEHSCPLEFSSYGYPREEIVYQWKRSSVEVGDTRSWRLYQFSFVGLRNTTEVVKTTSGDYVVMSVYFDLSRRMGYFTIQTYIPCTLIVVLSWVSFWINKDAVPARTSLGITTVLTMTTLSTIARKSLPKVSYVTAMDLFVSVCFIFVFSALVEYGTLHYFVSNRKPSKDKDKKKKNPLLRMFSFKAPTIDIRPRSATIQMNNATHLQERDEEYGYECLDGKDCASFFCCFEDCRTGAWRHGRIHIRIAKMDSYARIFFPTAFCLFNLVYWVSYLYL
# T1 sequence (P28472 whole entry): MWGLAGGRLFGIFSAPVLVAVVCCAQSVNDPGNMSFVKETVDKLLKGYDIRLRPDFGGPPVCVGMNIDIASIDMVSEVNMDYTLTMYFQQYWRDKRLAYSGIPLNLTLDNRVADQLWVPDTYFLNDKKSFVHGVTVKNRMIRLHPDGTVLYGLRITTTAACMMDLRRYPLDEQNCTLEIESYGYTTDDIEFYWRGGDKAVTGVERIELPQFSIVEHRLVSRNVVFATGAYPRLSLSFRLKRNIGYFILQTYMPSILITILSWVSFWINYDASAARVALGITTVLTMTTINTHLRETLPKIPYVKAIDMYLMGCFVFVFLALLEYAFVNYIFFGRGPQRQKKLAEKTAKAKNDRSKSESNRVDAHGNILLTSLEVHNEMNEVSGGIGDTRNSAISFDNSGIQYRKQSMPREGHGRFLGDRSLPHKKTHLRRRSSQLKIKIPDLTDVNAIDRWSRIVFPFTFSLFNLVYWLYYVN
# [6] = target: GABA A receptor alpha-4/beta-3/gamma-2 (Homo sapiens) (UniProt P18507+P28472+P48169); test: Activity at GABAA alpha4beta3gamma2 receptor (unknown origin) expressed in HEK293T cells assessed as potentiation of GABA-mediated increase in channel current under holding potential at -80 mV at 1 uM by patch clamp assay; type: cell-based
# Mus musculus = test: Antiasthamatic effect in BALB/c mouse model of ovalbumin-induced asthma assessed as inhibition of airway hyperresponsiveness at 40 mg/kg, ip bid for 5 days; type: functional, organism-based
# [7] = Cmax in mouse blood at 5 mg/kg, ip by LC/MS/MS analysis; type: ADME, organism-based; design: dose 5 mg/kg, route intraperitoneal
# Blood [8] = test: Half life in mouse blood at 5 mg/kg, ip by LC/MS/MS analysis; type: ADME, organism-based; conditions: in vivo
# [9] = AUC (0 to t) in mouse blood at 5 mg/kg, ip by LC/MS/MS analysis; type: ADME, organism-based
# [10] = Tmax in mouse brain at 5 mg/kg, ip by LC/MS/MS analysis; type: ADME, organism-based
# Brain [11] = test: Cmax in mouse brain at 5 mg/kg, ip by LC/MS/MS analysis; type: ADME, organism-based; design: dose 5 mg/kg, route intraperitoneal; conditions: in vivo
# [12] = Half life in mouse brain at 5 mg/kg, ip by LC/MS/MS analysis; type: ADME, organism-based
# Brain [13] = test: AUC (0 to t) in mouse brain at 5 mg/kg, ip by LC/MS/MS analysis; type: ADME, organism-based; conditions: in vivo
# [14] = Tmax in mouse lung at 5 mg/kg, ip by LC/MS/MS analysis; type: ADME, organism-based
# [15] = Half life in mouse lung at 5 mg/kg, ip by LC/MS/MS analysis; type: ADME, organism-based
# Lung = test: AUC (0 to t) in mouse lung at 5 mg/kg, ip by LC/MS/MS analysis; type: ADME, organism-based; conditions: in vivo
# [16] = Elimination rate constant in mouse blood at 5 mg/kg, ip by LC/MS/MS analysis; type: ADME, organism-based
# Blood [17] = test: Half life in mouse blood assessed as (S)-7-Methoxy-N-methyl-9-oxo-11,12,13,13a-tetrahydro-9H-benzo[e]imidazo[5,1-c]pyrrolo[1,2-a][1,4]diazepine-1-carboxamide at 5 mg/kg, ip by LC/MS/MS analysis; type: ADME, organism-based; conditions: in vivo
# Blood [18] = test: AUC (0 to t) in mouse blood assessed as (S)-7-Methoxy-N-methyl-9-oxo-11,12,13,13a-tetrahydro-9H-benzo[e]imidazo[5,1-c]pyrrolo[1,2-a][1,4]diazepine-1-carboxamide at 5 mg/kg, ip by LC/MS/MS analysis; type: ADME, organism-based; conditions: in vivo
compound,measurement,setting,value
COc1ccc2c(c1)C(=O)N1CCC[C@H]1c1c(C(=O)N(C)C)ncn1-2,Stability,Liver,92.4%
same,half-life at 10 µM,[1],705 min
same,CC50 at 48 h,[2],> 400 µM
same,CC50 at 48 h,[3],> 400 µM
same,CC50 at 48 h,[4],> 400 µM
same,inhibition,Cavia porcellus,Active
same,Activity,[5],161 to 179%
same,Activity,[6],319 to 545%
same,Activity,Mus musculus,Active
same,Cmax,[7],691 ng/mL
same,t1/2,Blood [8],8.8 min
same,AUC(0-t),[9],103 ng·h/mL
same,Tmax,[10],10 min
same,Cmax,Brain [11],123 ng/g
same,half-life,[12],10.3 min
same,AUCt,Brain [13],2701 ng·min/g
same,Tmax,[14],3 min
same,half-life,[15],11.7 min
same,AUCt,Lung,764 ng·min/g
same,k el,[16],0.0013 s⁻¹
same,t1/2,Blood [17],24.3 min
same,AUCt,Blood [18],64675 ng·min/mL
